Assays:
[1] = target: T1, Nitric oxide synthase 3 (Homo sapiens) (UniProt P29474); assay: Inhibition of human eNOS assessed as residual activity at 100 uM by Griess assay relative to control
T1 sequence (whole entry): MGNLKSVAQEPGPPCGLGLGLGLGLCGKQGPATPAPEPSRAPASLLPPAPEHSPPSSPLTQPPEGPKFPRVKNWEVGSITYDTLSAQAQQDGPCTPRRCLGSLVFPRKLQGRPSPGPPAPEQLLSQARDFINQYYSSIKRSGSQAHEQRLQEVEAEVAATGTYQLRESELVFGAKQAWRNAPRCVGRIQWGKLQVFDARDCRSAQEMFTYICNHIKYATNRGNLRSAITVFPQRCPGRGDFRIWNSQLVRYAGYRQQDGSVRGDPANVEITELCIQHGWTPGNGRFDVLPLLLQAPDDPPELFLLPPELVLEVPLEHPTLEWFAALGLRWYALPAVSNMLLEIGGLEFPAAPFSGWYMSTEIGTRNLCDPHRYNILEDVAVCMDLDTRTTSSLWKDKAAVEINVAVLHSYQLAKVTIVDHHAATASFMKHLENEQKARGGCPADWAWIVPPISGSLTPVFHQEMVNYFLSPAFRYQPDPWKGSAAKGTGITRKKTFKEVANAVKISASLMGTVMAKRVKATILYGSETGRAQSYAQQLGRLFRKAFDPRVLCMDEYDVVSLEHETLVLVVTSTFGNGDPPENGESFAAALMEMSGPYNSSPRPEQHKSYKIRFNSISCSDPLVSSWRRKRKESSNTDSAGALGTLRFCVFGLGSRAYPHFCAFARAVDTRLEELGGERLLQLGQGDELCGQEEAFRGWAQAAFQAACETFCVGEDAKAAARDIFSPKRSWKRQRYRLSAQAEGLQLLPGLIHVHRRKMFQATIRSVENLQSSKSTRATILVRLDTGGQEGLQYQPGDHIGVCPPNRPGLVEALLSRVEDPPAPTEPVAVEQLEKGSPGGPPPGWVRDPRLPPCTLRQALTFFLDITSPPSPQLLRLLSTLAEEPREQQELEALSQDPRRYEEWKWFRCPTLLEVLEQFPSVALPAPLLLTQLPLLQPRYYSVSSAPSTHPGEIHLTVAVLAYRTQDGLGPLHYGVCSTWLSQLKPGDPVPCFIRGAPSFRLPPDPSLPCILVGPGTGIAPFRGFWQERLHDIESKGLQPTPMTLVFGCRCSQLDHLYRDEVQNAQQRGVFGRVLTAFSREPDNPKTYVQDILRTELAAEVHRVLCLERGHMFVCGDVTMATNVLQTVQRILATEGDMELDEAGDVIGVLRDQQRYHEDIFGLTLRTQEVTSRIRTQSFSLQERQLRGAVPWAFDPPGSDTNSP
Outline: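 Human eNOS expressed in Pichia pastoris. Incubated 20 min at 37 °C in triethanolamine pH 7.5 with 0.5 mM Ca2+, CaM, H4B 10 µM, FAD/FMN 5 µM, NADPH 0.5 mM, L-arginine 1 mM and compound at 100 µM final. Nitrite read by Griess (543 nm) after LDH/pyruvate NADPH removal; % of 1% DMSO control from 5 experiments.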

[2] = target: Nitric oxide synthase, inducible (Homo sapiens) (UniProt P35228); assay: Inhibition of human iNOS expressed in insect Sf9 cells assessed as residual activity at 100 uM by Griess assay relative to control
Outline: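 Human iNOS made in Sf9 cells, incubated at 37 °C for 20 min in 50 mM triethanolamine pH 7.5 with 1 mM Mg2+, FAD/FMN 5 µM each, 0.5 mM NADPH, 10 µM H4B, CaM and 1 mM L-arginine. Compound 100 µM final. NADPH cleared with lactate dehydrogenase/pyruvate before Griess reaction (543 nm). Residual activity relative to 1% DMSO control; mean of 5 experiments.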

[3] = target: T2, Nitric oxide synthase 3 (Bos taurus) (UniProt P29473); assay: Inhibition of bovine eNOS expressed in insect Sf9 cells assessed as residual activity at 100 uM by Griess assay relative to control
T2 sequence (whole entry): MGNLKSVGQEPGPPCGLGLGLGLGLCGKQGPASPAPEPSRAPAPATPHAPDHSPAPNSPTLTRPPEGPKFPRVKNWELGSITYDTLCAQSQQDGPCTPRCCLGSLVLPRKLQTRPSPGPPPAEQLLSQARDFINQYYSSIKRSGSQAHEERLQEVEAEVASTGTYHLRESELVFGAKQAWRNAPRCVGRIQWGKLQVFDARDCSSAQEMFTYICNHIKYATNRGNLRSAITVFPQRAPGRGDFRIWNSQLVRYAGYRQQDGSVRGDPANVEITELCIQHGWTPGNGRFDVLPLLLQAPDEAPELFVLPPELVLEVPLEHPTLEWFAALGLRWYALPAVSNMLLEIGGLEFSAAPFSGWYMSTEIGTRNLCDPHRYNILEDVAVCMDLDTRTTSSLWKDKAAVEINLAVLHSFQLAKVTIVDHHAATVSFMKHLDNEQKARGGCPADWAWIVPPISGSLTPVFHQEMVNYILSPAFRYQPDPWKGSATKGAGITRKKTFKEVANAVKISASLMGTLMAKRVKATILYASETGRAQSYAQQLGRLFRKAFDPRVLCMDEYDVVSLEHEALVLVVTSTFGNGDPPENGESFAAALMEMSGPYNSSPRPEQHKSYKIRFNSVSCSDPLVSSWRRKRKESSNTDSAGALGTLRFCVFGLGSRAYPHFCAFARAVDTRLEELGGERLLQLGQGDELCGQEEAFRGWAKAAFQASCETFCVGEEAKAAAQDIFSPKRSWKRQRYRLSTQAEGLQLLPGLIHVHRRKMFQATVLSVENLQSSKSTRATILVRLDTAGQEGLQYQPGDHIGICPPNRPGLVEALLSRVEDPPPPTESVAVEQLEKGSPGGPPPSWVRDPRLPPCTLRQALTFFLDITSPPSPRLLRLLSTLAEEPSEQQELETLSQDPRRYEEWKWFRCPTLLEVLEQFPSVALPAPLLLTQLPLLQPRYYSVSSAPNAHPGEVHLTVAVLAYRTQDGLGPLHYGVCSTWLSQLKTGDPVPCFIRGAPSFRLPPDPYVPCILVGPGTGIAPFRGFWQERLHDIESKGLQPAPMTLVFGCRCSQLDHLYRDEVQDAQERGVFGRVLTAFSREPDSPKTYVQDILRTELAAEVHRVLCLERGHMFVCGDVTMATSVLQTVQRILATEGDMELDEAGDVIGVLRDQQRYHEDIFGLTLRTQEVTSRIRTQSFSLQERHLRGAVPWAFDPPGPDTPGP
Outline: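 Bovine eNOS from Sf9 cells. Reaction: triethanolamine buffer pH 7.5, 0.5 mM Ca2+, 10 µg/ml CaM, 10 µM H4B, FAD, FMN, 0.5 mM NADPH, 1 mM L-arginine, with 100 µM compound, 20 min at 37 °C. After NADPH removal by LDH/pyruvate, nitrite measured by Griess at 543 nm. Expressed as % residual activity versus 1% DMSO control, 5 experiments.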

Chain of Nitric oxide synthase, inducible (Homo sapiens) (P35228 whole entry): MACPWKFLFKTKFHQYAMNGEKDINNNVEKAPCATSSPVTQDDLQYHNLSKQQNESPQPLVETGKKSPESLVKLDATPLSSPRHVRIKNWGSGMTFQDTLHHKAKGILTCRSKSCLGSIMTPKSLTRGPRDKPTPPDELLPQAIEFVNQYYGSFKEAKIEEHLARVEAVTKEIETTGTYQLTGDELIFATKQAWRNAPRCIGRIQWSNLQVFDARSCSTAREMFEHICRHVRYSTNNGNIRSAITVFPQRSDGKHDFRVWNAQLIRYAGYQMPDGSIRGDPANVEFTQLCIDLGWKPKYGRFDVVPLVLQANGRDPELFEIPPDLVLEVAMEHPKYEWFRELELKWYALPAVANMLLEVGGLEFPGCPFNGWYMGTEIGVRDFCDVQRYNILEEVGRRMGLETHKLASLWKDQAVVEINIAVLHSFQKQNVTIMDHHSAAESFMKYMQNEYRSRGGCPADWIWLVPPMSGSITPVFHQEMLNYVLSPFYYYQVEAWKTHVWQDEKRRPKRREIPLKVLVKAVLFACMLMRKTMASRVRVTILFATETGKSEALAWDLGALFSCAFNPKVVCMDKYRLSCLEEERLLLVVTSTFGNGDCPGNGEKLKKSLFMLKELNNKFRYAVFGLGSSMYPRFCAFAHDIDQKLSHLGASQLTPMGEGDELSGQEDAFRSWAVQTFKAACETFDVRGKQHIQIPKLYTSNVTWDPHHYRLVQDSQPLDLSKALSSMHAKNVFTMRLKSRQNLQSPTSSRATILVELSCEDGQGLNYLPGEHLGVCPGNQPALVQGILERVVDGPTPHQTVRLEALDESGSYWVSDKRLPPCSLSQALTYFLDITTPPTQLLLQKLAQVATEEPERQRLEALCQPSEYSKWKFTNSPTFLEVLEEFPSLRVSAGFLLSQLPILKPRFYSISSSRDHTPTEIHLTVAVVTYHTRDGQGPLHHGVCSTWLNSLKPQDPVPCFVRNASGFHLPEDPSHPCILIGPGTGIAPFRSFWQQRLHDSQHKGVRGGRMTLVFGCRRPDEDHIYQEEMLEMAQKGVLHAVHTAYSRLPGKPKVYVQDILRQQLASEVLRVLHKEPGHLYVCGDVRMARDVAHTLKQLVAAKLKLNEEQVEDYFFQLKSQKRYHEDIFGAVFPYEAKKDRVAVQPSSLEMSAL

SMILES	Activity [1] [%]	Activity [2] [%]	Activity [3] [%]
CC1=CC2=NCC(C(=O)c3ccc(OCc4ccc(Br)cc4)cc3)CN2C=C1.Cl (stereo not drawn)	16	83	–
CCCNC(=N)NCCC[C@H](N)C(=O)O	96	95	93
CC1=CC=CC2=NCC(C(=O)c3ccc(C)cc3)CN12.[O-][Cl+3]([O-])([O-])O (stereo not drawn)	–	–	101
CC1=CC2=NCC(C(=O)c3ccc(-c4ccccc4)cc3)CN2C=C1 (stereo not drawn)	8	17	17
CC1=CC2=NCC(C(=O)c3ccc(-c4ccc(C#N)cc4)cc3)CN2C=C1.Cl (stereo not drawn)	55	55	–
O=C(c1ccc(Br)cc1)C1CN=C2C=CC=CN2C1 (stereo not drawn)	85	110	86
CC1=CC=CC2=NCC(C(=O)c3ccc4ccccc4c3)CN12 (stereo not drawn)	75	89	75
COc1ccc(C(=O)C2CN=C3C=C(C)C=CN3C2)cc1F.[O-][Cl+3]([O-])([O-])O (stereo not drawn)	84	102	–
CC1=CC2=NCC(C(=O)c3ccc(Br)cc3)CN2C=C1 (stereo not drawn)	73	69	72
CC1=CC2=NCC(C(=O)c3ccc(-c4ccc(Br)cc4)cc3)CN2C(C)=C1 (stereo not drawn)	15	89	–
O=C(c1ccc2ccccc2c1)C1CN=C2C=CC=CN2C1 (stereo not drawn)	60	93	80
CC1=CC=CC2=NCC(C(=O)c3ccc(F)cc3)CN12.[O-][Cl+3]([O-])([O-])O (stereo not drawn)	77	88	41
COc1ccc(C(=O)C2CN=C3C=CC=C(C)N3C2)cc1OC.[O-][Cl+3]([O-])([O-])O (stereo not drawn)	–	–	90
COc1ccc2cc(C(=O)C3CN=C4C=C(C)C=CN4C3)ccc2c1 (stereo not drawn)	98	88	80
COc1ccc(-c2ccc(C(=O)C3CN=C4C=C(C)C=CN4C3)cc2)cc1.Cl (stereo not drawn)	57	49	–
CCSC(=N)N	37	6	27
CC1=CC2=NCC(C(=O)c3ccc4cc(C)ccc4c3)CN2C=C1.[O-][Cl+3]([O-])([O-])O (stereo not drawn)	11	103	49
CC1=CC2=NCC(C(=O)c3ccc4cc(C)ccc4c3)CN2C(C)=C1.[O-][Cl+3]([O-])([O-])O (stereo not drawn)	86	83	–
CC1=CC2=NCC(C(=O)c3ccccc3)CN2C=C1 (stereo not drawn)	72	63	40
CC1=CC2=NCC(C(=O)c3ccc4ccccc4c3)CN2C=C1 (stereo not drawn)	60	47	50
CC1=CC2=NCC(C(=O)c3ccc(OCc4ccc(Cl)cc4)cc3)CN2C=C1.[O-][Cl+3]([O-])([O-])O (stereo not drawn)	8	94	–
N=C(NCCC[C@H](N)C(=O)O)N[N+](=O)[O-]	25	48	–
CC(=N)NCc1cccc(CN)c1	105	5	107
CC1=CC2=NCC(C(=O)c3ccc(-c4ccc(Br)cc4)cc3)CN2C=C1.[O-][Cl+3]([O-])([O-])O (stereo not drawn)	17	120	–
CC1=CC=CC2=NCC(C(=O)c3ccc(Br)cc3)CN12 (stereo not drawn)	86	93	93
CC1=CC2=NCC(C(=O)c3ccc(Cl)cc3)CN2C=C1 (stereo not drawn)	7	50	20
O=C(c1ccc(Cl)c(Cl)c1)C1CN=C2C=CC=CN2C1.[O-][Cl+3]([O-])([O-])O (stereo not drawn)	89	105	83
CC1=CC2=NCC(C(=O)c3ccc(F)cc3)CN2C=C1 (stereo not drawn)	77	78	37
CC1=CC2=NCC(C(=O)c3ccc(OCc4ccc(C#N)cc4)cc3)CN2C=C1.[O-][Cl+3]([O-])([O-])O (stereo not drawn)	78	105	–

From ChEMBL document CHEMBL1152488, “Synthesis and evaluation of pyrido[1,2-a]pyrimidines as inhibitors of nitric oxide synthases” (Eur J Med Chem, 2009)
